Measurements reported in ChEMBL document CHEMBL1148485, “Synthesis and biological evaluation of new selective cytotoxic cyclolignans derived from podophyllotoxin” (J Med Chem, 2004).

Key:
[1] = test system: SK-MEL-28; test: Tested in vitro for antineoplastic activity against MEL-28 (human melanoma) tumor cell line; format: functional, cell-based
How it was run: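 MEL-28 cells seeded at 2 × 10^4 cells/well in MEM–10% FCS containing graded compound concentrations. Incubated 4 days at 37 °C, 10% CO2, 98% humidity. Stained with crystal violet and inhibition judged against untreated controls, which were kept in exponential growth. Mean of duplicate wells.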

[2] = test system: A549; test: In vitro cytotoxicity against A-549 (human lung carcinoma) cell line.; format: functional, cell-based; conditions: Homo sapiens, A549
[3] = test system: HT-29; test: In vitro cytotoxicity against HT-29 (human colon carcinoma) cell line.; format: functional, cell-based; conditions: Homo sapiens, HT-29
[4] = test system: HeLa; test: Tested for effect of compound on G2/M cell cycle phase and apoptosis in HeLa cells at a dose of 10E-8 for 72 hr; format: functional, Homo sapiens
How it was run: (§1)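 HeLa cells grown in DMEM with 10% heat-inactivated FCS, 2 mM L-glutamine, penicillin and gentamicin at 37 °C, 5% CO2. Exposed to compound at 10^-6 to 10^-8 M for 24, 48 or 72 h, untreated controls run in parallel. (3-5) × 10^5 cells fixed overnight in 70% ethanol at 4 °C, then RNase A plus propidium iodide. Phase fractions measured by flow cytometry, with sub-G1 (hypodiploid) cells counted as apoptotic. Three independent experiments.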

[5] = test system: HeLa; test: Tested for effect of compound on Sub-G1 cell cycle phase and apoptosis in HeLa cells at a dose of 10E-7 for 24 hr; format: functional, Homo sapiens; how it was run: as §1
[6] = test system: HeLa; test: Tested for effect of compound on G2/M cell cycle phase and apoptosis in HeLa cells at a dose of 10E-8 for 48 hr; format: functional, Homo sapiens; how it was run: as §1
[7] = test system: HeLa; test: Tested for effect of compound on S cell cycle phase and apoptosis in HeLa cells at a dose of 10E-8 for 72 hr; format: functional, Homo sapiens; how it was run: as §1
[8] = test system: HeLa; test: Tested for effect of compound on G0/G1 cell cycle phase and apoptosis in HeLa cells at a dose of 10E-6 for 72 hr; format: functional, Homo sapiens
How it was run: (§2)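 HeLa cells were grown in DMEM with 10% heat-inactivated FCS and 2 mM L-glutamine at 37 °C in 5% CO2. They were exposed to 10^-6 to 10^-8 M for 24, 48 or 72 h. Then (3-5)×10^5 cells were fixed overnight in 70% ethanol at 4 °C, PBS-washed, and given 1 mg/mL RNase A plus 20 µg/mL propidium iodide for 1 h at room temperature. DNA content was read by flow cytometry. Sub-G1 (hypodiploid) % counted as apoptotic. Untreated controls were run in parallel. Representative of three independent experiments.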

[9] = test system: HeLa; test: Tested for effect of compound on G0/G1 cell cycle phase and apoptosis in HeLa cells at a dose of 10E-6 for 48 hr; format: functional, Homo sapiens; how it was run: as §2
[10] = test system: HeLa; test: Tested for effect of compound on G2/M cell cycle phase and apoptosis in HeLa cells at a dose of 10E-8 for 24 hr; format: functional, Homo sapiens; how it was run: as §1
[11] = test system: HeLa; test: Tested for effect of compound on G0/G1 cell cycle phase and apoptosis in HeLa cells at a dose of 10E-6 for 24 hr; format: functional, Homo sapiens; how it was run: as §2
[12] = test system: HeLa; test: Tested for effect of compound on Sub-G1 cell cycle phase and apoptosis in HeLa cells at a dose of 10E-6 for 48 hr; format: functional, Homo sapiens; how it was run: as §1
[13] = test system: HeLa; test: Tested for effect of compound on G0/G1 cell cycle phase and apoptosis in HeLa cells at a dose of 10E-7 for 48 hr; format: functional, Homo sapiens; how it was run: as §2
[14] = test system: HeLa; test: Tested for effect of compound on Sub-G1 cell cycle phase and apoptosis in HeLa cells at a dose of 10E-8 for 48 hr; format: functional, Homo sapiens; how it was run: as §1
[15] = test system: HeLa; test: Tested for effect of compound on S cell cycle phase and apoptosis in HeLa cells at a dose of 10E-7 for 48 hr; format: functional, Homo sapiens; how it was run: as §1
[16] = test system: HeLa; test: Tested for effect of compound on G0/G1 cell cycle phase and apoptosis in HeLa cells at a dose of 10E-8 for 72 hr; format: functional, Homo sapiens; how it was run: as §2
[17] = test system: HeLa; test: Tested for effect of compound on Sub-G1 cell cycle phase and apoptosis in HeLa cells at a dose of 10E-8 for 72 hr; format: functional, Homo sapiens; how it was run: as §1
[18] = test system: HeLa; test: Tested for effect of compound on G0/G1 cell cycle phase and apoptosis in HeLa cells at a dose of 10E-7 for 24 hr; format: functional, Homo sapiens; how it was run: as §2
[19] = test system: HeLa; test: Tested for effect of compound on G2/M cell cycle phase and apoptosis in HeLa cells at a dose of 10E-7 for 24 hr; format: functional, Homo sapiens; how it was run: as §1
[20] = test system: HeLa; test: Tested for effect of compound on S cell cycle phase and apoptosis in HeLa cells at a dose of 10E-8 for 48 hr; format: functional, Homo sapiens; how it was run: as §1
[21] = test system: HeLa; test: Tested for effect of compound on G2/M cell cycle phase and apoptosis in HeLa cells at a dose of 10E-6 for 24 hr; format: functional, Homo sapiens; how it was run: as §2
[22] = test system: HeLa; test: Tested for effect of compound on Sub-G1 cell cycle phase and apoptosis in HeLa cells at a dose of 10E-6 for 72 hr; format: functional, Homo sapiens; how it was run: as §1
[23] = test system: HeLa; test: Tested for effect of compound on G2/M cell cycle phase and apoptosis in HeLa cells at a dose of 10E-6 for 48 hr; format: functional, Homo sapiens; how it was run: as §2
[24] = test system: HeLa; test: Tested for effect of compound on G2/M cell cycle phase and apoptosis in HeLa cells at a dose of 10E-7 for 48 hr; format: functional, Homo sapiens; how it was run: as §1
[25] = Selectivity index is the ratio of IC50 of P-388 cell line to that of HT-29; format: functional
[26] = test system: P388; test: Tested in vitro for antineoplastic activity against P-388 (lymphoid neoplasm from DBA/2 mouse) tumor cell line; format: functional, cell-based
How it was run: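 P-388 cells seeded at 1 × 10^4 cells/well in MEM–10% FCS containing graded compound concentrations. Incubated 4 days at 37 °C, 10% CO2, 98% humidity. Inhibition scored by inverted microscopy against untreated controls, which were kept in exponential growth. Mean of duplicate wells.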

[27] = test system: HeLa; test: Tested for effect of compound on G2/M cell cycle phase and apoptosis in HeLa cells at a dose of 10E-7 for 72 hr; format: functional, Homo sapiens; how it was run: as §1
[28] = test system: HeLa; test: Tested for effect of compound on S cell cycle phase and apoptosis in HeLa cells at a dose of 10E-6 for 48 hr; format: functional, Homo sapiens; how it was run: as §1
[29] = test system: HeLa; test: Tested for effect of compound on Sub-G1 cell cycle phase and apoptosis in HeLa cells at a dose of 10E-7 for 48 hr; format: functional, Homo sapiens; how it was run: as §1
[30] = test system: HeLa; test: Tested for effect of compound on Sub-G1 cell cycle phase and apoptosis in HeLa cells at a dose of 10E-8 for 24 hr; format: functional, Homo sapiens; how it was run: as §1
[31] = test system: HeLa; test: Tested for effect of compound on G0/G1 cell cycle phase and apoptosis in HeLa cells at a dose of 10E-7 for 72 hr; format: functional, Homo sapiens; how it was run: as §2
[32] = test system: HeLa; test: Tested for effect of compound on G0/G1 cell cycle phase and apoptosis in HeLa cells at a dose of 10E-8 for 24 hr; format: functional, Homo sapiens; how it was run: as §2
[33] = test system: HeLa; test: Tested for effect of compound on G2/M cell cycle phase and apoptosis in HeLa cells at a dose of 10E-6 for 72 hr; format: functional, Homo sapiens; how it was run: as §1
[34] = test system: HeLa; test: Tested for effect of compound on Sub-G1 cell cycle phase and apoptosis in HeLa cells at a dose of 10E-6 for 24 hr; format: functional, Homo sapiens; how it was run: as §1
[35] = test system: HeLa; test: Tested for effect of compound on S cell cycle phase and apoptosis in HeLa cells at a dose of 10E-6 for 72 hr; format: functional, Homo sapiens; how it was run: as §1
[36] = test system: HeLa; test: Tested for effect of compound on S cell cycle phase and apoptosis in HeLa cells at a dose of 10E-7 for 72 hr; format: functional, Homo sapiens; how it was run: as §1
[37] = test system: HeLa; test: Tested for effect of compound on S cell cycle phase and apoptosis in HeLa cells at a dose of 10E-6 for 24 hr; format: functional, Homo sapiens; how it was run: as §1
[38] = test system: HeLa; test: Tested for effect of compound on S cell cycle phase and apoptosis in HeLa cells at a dose of 10E-8 for 24 hr; format: functional, Homo sapiens; how it was run: as §1
[39] = test system: HeLa; test: Tested for effect of compound on Sub-G1 cell cycle phase and apoptosis in HeLa cells at a dose of 10E-7 for 72 hr; format: functional, Homo sapiens; how it was run: as §1
[40] = test system: HeLa; test: Tested for effect of compound on S cell cycle phase and apoptosis in HeLa cells at a dose of 10E-7 for 24 hr; format: functional, Homo sapiens; how it was run: as §1
[41] = test system: HeLa; test: Tested for effect of compound on G0/G1 cell cycle phase and apoptosis in HeLa cells at a dose of 10E-8 for 48 hr; format: functional, Homo sapiens; how it was run: as §2

Structure (SMILES): COC(=O)[C@@H]1C(/C=N/c2ccccc2O)=Cc2cc3c(cc2C1c1cc(OC)c(OC)c(OC)c1)OCO3 (some centres undefined)
- IC50 [1]: > 9700 nM
- IC50 [2]: > 9700 nM
- IC50 [3]: 970 nM

Structure (SMILES): COC(=O)[C@@H]1C(/C=N/c2ccc(OC)cc2)=Cc2cc3c(cc2C1c1cc(OC)c(OC)c(OC)c1)OCO3 (some centres undefined)
- Activity [4]: 26.6%
- Activity [5]: 1.6%
- Activity [6]: 25.5%
- Activity [7]: 11.4%
- Activity [8]: 19.4%
- Activity [9]: 20.9%
- Activity [10]: 28.2%
- Activity [11]: 2%
- Activity [12]: 25.3%
- Activity [13]: 7.7%
- Activity [14]: 1.9%
- Activity [15]: 6.2%
- Activity [16]: 59.3%
- Activity [17]: 2.7%
- IC50 [2]: 94 nM
- Activity [18]: 33.5%
- Activity [19]: 46.1%
- Activity [20]: 15.1%
- Activity [21]: 90.8%
- Activity [22]: 49.4%
- Activity [23]: 47.8%
- Activity [24]: 80.9%
- Selectivity index [25]: 100
- IC50 [26]: 940 nM
- IC50 [3]: 9.4 nM
- Activity [27]: 24.2%
- Activity [28]: 6%
- Activity [29]: 5.2%
- Activity [30]: 1.4%
- Activity [31]: 35.1%
- Activity [32]: 55.1%
- Activity [33]: 10.4%
- Activity [34]: 1.9%
- Activity [35]: 20.8%
- Activity [36]: 13.6%
- Activity [37]: 5.3%
- Activity [38]: 15.3%
- Activity [39]: 27.1%
- Activity [40]: 18.8%
- Activity [41]: 57.5%

Structure (SMILES): COC(=O)[C@@H]1C(/C=N/c2cncnc2N)=Cc2cc3c(cc2C1c1cc(OC)c(OC)c(OC)c1)OCO3 (some centres undefined)
- IC50 [1]: 1000 nM
- IC50 [2]: 23 nM
- Selectivity index [25]: 83
- IC50 [26]: 1900 nM
- IC50 [3]: 23 nM

Structure (SMILES): CCn1nccc1/N=C/C1=Cc2cc3c(cc2C(c2cc(OC)c(OC)c(OC)c2)[C@@H]1C(=O)OC)OCO3 (some centres undefined)
- Activity [4]: 25.4%
- Activity [5]: 1.8%
- Activity [6]: 28.2%
- Activity [7]: 12.2%
- Activity [8]: 31.3%
- Activity [9]: 16%
- Activity [10]: 24.1%
- Activity [11]: 6.8%
- Activity [12]: 23.8%
- Activity [13]: 49.5%
- Activity [14]: 1.7%
- Activity [15]: 13%
- Activity [16]: 60.1%
- IC50 [1]: 960 nM
- Activity [17]: 2.3%
- IC50 [2]: 960 nM
- Activity [18]: 55.6%
- Activity [19]: 24.3%
- Activity [20]: 14.1%
- Activity [21]: 81.5%
- Activity [22]: 39.6%
- Activity [23]: 49.4%
- Activity [24]: 35.6%
- Selectivity index [25]: 20
- IC50 [26]: 960 nM
- IC50 [3]: 48 nM
- Activity [27]: 44.4%
- Activity [28]: 10.8%
- Activity [29]: 1.9%
- Activity [30]: 1.3%
- Activity [31]: 37.7%
- Activity [32]: 56.4%
- Activity [33]: 21%
- Activity [34]: 2.1%
- Activity [35]: 8.1%
- Activity [36]: 12.3%
- Activity [37]: 9.6%
- Activity [38]: 18.2%
- Activity [39]: 5.6%
- Activity [40]: 18.3%
- Activity [41]: 56%
